Legend:
[1] = biological target: Transcription initiation factor TFIID subunit 1-like (Homo sapiens) (UniProt Q8IZX4); assay: Inhibition of human recombinant TAF1L at 40 nM related to control ULK1
[2] = biological target: Aurora kinase B (Homo sapiens) (UniProt Q96GD4); assay: Inhibition of human recombinant AurB at 40 nM in presence of ATP by radiometric assay relative to control
Summary of the method: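 Part of a radiometric in vitro activity panel of 327 recombinant human kinases. Each kinase was tested in duplicate at one inhibitor concentration. Activity remaining was expressed as a percentage of the vehicle control, and percent inhibition was taken as 100 minus that value.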

[3] = biological target: T1, Phosphorylase b kinase gamma catalytic chain, liver/testis isoform (Homo sapiens) (UniProt P15735); assay: Inhibition of human recombinant PHKg2 at 40 nM related to control ULK1
T1 sequence (whole entry): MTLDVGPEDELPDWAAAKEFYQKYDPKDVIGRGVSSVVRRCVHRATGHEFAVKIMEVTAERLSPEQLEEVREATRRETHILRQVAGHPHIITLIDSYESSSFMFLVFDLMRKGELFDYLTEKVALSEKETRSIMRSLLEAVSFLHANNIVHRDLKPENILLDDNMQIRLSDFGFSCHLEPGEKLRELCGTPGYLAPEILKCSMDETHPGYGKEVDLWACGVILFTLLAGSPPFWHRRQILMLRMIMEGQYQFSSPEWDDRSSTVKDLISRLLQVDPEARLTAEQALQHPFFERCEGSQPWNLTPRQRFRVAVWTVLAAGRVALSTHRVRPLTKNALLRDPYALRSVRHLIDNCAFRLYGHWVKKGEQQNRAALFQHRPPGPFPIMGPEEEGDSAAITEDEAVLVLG

[4] = biological target: Serine/threonine-protein kinase 33 (Homo sapiens) (UniProt Q9BYT3); assay: Inhibition of human recombinant STK33 at 40 nM in presence of ATP by radiometric assay relative to control
[5] = biological target: Tyrosine-protein kinase JAK1 (Homo sapiens) (UniProt P23458); assay: Inhibition of human recombinant JAK1 at 15 nM in presence of ATP by radiometric assay relative to control
[6] = biological target: T2, Interleukin-1 receptor-associated kinase 4 (Homo sapiens) (UniProt Q9NWZ3); assay: Inhibition of human recombinant IRAK4 at 15 nM related to control ULK1
T2 sequence (whole entry): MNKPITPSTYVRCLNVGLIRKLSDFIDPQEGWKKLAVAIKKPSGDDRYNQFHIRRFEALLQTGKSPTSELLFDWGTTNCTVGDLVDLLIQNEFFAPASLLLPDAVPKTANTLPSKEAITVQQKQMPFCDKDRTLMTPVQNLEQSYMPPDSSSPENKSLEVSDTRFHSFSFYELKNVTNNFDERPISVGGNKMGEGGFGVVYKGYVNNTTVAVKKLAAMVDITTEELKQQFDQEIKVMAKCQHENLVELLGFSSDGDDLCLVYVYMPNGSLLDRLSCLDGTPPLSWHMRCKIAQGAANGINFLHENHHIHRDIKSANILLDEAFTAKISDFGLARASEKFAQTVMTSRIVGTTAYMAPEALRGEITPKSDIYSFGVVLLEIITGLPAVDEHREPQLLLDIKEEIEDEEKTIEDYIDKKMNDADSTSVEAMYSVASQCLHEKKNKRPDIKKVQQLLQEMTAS

[7] = biological target: Serine/threonine-protein kinase mTOR (Homo sapiens) (UniProt P42345); assay: Inhibition of human recombinant FRAP at 15 nM related to control ULK1
[8] = biological target: T3, Serine/threonine-protein kinase BRSK2 (Homo sapiens) (UniProt Q8IWQ3); assay: Inhibition of human recombinant BRSK2 at 500 nM in presence of ATP by radiometric assay relative to control
T3 sequence (whole entry): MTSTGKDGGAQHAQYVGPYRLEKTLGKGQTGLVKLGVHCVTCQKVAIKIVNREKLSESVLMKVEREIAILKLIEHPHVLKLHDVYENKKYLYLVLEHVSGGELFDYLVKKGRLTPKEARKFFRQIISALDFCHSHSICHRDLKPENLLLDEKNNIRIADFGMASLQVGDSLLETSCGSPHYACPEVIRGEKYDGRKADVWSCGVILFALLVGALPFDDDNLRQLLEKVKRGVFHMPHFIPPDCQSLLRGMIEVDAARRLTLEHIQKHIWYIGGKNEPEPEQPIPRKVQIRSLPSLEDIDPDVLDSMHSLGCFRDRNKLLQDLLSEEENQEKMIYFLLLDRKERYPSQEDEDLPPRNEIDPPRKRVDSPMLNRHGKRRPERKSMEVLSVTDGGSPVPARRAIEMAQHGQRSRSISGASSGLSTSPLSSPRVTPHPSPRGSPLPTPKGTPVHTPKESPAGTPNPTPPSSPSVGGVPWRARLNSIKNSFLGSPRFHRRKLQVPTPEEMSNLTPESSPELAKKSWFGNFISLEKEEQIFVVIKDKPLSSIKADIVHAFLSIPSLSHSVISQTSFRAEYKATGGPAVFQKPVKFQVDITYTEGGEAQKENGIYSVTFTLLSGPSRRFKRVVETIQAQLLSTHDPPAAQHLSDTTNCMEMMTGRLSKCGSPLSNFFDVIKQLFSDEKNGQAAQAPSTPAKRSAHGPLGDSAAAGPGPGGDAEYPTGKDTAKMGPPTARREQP
Summary of the method: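 Recombinant human kinase panel (327 kinases) run as radiometric activity assays, each kinase in duplicate at one compound concentration. Activity remaining expressed relative to vehicle control; percent inhibition taken as 100% minus % activity remaining.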

[9] = biological target: T4, NUAK family SNF1-like kinase 2 (Homo sapiens) (UniProt Q9H093); assay: Inhibition of human recombinant NuaK2 at 500 nM in presence of ATP by radiometric assay relative to control
T4 sequence (whole entry): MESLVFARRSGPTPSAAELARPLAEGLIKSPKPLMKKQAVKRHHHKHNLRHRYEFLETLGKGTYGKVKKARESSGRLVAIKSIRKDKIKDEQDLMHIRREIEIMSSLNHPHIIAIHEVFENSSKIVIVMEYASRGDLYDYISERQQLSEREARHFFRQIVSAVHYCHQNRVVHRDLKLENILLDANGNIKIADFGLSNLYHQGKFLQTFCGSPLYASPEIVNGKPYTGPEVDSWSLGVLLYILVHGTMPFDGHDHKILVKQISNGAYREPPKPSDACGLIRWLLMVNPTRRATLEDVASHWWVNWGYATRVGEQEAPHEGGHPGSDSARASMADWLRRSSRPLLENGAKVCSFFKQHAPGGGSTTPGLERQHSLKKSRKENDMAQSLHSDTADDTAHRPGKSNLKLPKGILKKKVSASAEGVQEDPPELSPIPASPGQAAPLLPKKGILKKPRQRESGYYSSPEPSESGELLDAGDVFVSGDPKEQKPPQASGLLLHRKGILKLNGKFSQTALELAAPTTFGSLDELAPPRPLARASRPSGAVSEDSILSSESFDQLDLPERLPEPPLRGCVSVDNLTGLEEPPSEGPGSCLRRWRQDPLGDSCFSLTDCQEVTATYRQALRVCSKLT

[10] = biological target: Ephrin type-A receptor 4 (Homo sapiens) (UniProt P54764); assay: Inhibition of human recombinant EphA4 at 500 nM related to control ULK1
Sequence of Ephrin type-A receptor 4 (Homo sapiens) (P54764 whole entry): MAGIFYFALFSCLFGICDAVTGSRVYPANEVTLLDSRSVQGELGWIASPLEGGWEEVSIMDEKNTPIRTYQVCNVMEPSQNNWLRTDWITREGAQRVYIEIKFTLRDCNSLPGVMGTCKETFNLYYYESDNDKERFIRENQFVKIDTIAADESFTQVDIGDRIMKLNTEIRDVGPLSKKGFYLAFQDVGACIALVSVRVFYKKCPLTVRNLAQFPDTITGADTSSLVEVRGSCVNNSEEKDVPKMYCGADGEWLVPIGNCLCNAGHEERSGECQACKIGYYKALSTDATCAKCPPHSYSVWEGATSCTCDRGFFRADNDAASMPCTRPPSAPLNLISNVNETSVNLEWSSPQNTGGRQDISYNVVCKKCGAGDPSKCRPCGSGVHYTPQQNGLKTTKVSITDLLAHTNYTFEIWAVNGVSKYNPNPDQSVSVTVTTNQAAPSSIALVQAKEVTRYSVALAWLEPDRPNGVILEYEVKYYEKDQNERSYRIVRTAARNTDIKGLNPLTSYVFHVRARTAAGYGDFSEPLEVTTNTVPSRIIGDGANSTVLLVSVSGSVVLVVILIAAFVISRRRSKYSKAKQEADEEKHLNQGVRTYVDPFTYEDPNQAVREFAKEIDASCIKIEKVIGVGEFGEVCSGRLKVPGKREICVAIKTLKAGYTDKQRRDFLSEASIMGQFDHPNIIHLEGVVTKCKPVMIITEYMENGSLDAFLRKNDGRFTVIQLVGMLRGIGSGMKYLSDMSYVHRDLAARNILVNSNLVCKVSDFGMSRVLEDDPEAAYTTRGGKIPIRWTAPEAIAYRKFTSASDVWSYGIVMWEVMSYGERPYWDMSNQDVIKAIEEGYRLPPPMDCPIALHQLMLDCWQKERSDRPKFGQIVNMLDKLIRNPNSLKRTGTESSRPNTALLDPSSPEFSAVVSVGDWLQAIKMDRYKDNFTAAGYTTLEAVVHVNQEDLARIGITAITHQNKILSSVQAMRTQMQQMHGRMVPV

Sequence of Transcription initiation factor TFIID subunit 1-like (Homo sapiens) (Q8IZX4 whole entry): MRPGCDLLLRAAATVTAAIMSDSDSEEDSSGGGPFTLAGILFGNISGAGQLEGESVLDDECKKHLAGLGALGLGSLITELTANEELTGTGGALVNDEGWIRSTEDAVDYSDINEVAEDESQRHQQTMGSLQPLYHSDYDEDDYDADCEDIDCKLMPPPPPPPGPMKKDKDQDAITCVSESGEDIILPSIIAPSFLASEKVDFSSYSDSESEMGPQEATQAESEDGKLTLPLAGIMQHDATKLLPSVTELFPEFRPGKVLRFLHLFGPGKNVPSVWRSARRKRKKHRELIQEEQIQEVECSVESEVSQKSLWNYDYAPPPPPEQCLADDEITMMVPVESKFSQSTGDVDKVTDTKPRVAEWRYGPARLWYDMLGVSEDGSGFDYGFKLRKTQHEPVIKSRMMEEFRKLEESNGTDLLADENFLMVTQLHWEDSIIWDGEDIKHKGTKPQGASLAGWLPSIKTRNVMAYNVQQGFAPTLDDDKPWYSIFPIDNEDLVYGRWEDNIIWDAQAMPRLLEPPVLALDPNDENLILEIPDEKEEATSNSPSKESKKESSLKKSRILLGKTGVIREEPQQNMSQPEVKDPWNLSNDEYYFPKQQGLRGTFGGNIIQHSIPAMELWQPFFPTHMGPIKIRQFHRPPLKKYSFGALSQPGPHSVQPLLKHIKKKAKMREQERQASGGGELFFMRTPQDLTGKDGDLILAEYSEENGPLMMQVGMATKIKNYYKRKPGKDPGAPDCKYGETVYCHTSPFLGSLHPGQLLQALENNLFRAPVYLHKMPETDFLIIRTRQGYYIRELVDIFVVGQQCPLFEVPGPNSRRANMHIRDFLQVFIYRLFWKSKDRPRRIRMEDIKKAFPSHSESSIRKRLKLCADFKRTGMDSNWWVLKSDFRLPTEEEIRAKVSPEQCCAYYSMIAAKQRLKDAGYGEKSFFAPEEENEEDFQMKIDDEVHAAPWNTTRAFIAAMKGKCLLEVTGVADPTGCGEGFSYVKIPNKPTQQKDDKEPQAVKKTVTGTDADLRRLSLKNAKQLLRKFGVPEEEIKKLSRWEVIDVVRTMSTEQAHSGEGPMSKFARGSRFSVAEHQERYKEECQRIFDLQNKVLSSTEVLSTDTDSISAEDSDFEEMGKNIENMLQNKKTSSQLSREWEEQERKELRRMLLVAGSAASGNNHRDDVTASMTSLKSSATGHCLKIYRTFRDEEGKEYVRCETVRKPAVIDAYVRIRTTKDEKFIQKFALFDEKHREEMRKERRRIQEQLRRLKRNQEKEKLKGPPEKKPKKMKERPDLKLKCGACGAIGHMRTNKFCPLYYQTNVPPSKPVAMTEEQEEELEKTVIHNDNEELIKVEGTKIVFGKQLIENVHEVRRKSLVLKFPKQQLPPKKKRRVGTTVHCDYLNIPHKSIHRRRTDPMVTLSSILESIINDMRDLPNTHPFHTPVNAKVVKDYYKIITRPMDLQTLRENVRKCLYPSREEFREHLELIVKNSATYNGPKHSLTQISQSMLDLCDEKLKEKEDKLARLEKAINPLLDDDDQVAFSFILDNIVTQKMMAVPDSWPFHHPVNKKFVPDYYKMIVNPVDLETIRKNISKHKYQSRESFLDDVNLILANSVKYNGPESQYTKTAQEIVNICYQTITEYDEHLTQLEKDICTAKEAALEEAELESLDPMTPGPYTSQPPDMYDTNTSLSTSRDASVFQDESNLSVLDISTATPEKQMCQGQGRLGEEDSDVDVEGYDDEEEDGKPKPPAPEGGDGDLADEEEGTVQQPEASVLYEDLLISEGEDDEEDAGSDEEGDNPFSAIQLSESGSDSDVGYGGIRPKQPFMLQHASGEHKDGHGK
Sequence of Aurora kinase B (Homo sapiens) (Q96GD4 whole entry): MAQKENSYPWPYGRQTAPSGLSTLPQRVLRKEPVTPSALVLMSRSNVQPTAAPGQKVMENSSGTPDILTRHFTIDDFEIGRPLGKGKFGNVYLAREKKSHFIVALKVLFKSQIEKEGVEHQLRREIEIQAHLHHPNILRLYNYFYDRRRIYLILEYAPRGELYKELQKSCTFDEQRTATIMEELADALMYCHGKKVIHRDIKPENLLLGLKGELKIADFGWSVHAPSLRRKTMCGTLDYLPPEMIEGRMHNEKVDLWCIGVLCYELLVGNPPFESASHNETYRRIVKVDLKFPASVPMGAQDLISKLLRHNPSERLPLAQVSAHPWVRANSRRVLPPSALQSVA
Sequence of Serine/threonine-protein kinase 33 (Homo sapiens) (Q9BYT3 whole entry, looked up): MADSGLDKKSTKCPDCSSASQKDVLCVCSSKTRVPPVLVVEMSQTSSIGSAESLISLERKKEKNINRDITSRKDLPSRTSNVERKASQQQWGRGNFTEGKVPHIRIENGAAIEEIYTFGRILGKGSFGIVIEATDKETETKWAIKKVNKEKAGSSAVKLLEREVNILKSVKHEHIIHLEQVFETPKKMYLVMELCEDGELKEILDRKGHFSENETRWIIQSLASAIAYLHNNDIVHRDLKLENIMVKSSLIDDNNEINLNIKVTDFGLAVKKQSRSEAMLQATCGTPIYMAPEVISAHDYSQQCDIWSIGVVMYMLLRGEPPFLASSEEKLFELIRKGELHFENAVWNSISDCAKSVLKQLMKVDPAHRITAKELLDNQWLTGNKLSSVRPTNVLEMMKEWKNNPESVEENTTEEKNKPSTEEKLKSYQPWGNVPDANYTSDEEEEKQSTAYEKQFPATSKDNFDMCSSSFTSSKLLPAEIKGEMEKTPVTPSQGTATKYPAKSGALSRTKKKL
Sequence of Tyrosine-protein kinase JAK1 (Homo sapiens) (P23458 whole entry): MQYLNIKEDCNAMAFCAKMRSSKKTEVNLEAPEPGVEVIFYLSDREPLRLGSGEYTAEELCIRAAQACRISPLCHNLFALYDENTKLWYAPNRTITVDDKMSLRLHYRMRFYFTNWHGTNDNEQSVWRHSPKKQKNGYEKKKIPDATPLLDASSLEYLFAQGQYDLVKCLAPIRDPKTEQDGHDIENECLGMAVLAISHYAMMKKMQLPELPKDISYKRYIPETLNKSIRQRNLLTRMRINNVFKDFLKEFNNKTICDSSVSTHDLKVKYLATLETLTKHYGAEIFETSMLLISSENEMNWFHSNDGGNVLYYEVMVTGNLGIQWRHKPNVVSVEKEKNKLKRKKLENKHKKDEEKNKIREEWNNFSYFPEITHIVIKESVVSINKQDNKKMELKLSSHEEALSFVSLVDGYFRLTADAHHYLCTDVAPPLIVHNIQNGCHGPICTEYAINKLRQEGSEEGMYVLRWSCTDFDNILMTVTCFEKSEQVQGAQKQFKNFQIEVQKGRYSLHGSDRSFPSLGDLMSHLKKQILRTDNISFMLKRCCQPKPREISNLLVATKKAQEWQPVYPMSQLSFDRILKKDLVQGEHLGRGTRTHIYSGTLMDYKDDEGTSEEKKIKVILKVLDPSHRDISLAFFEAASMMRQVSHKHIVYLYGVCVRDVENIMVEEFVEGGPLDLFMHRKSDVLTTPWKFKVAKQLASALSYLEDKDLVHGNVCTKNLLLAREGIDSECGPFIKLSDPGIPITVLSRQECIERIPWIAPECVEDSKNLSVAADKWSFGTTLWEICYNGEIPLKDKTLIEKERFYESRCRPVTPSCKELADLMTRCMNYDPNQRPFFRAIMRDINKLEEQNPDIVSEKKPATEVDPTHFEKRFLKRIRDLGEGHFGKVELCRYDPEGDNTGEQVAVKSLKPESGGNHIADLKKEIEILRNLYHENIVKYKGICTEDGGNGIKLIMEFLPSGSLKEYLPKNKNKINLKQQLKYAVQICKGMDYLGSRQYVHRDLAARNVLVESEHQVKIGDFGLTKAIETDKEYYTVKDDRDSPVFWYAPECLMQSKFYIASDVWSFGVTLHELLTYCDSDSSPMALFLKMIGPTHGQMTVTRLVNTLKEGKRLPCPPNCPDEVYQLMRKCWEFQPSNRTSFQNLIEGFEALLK

O=C(N[C@@H](C1CC1)C(F)(F)F)c1cc(-c2cnn3cc(-c4ccc(F)cc4)cnc23)cs1
fold change (FC) [1]: 0.64 | inhibition [2]: 49% | fold change (FC) [3]: 0 | inhibition [4]: 19%

CC(C)[C@H](NC(=O)c1cc(-c2cnn3cc(-c4ccc(OCCN5CCCCC5)cc4)cnc23)cs1)C(F)(F)F
inhibition [5]: 0% | fold change (FC) [6]: 0 | fold change (FC) [7]: 0

CNC(=O)c1ccccc1Oc1nc(Nc2cc(OC)c(OC)c(OC)c2)ncc1Br
inhibition [8]: 3% | inhibition [9]: 64% | fold change (FC) [10]: 0.2
